Key:
Type in all cases: functional
[1] = In vitro inhibition of Arachidonic acid (100 uM) induced platelet aggregatory activity.
[2] = In vitro inhibition of Collagen (10 ug/mL) induced platelet aggregatory activity
Outline: (§1)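 Platelets were preincubated with test agent or vehicle (DMSO 0.5%) at 37 °C for 3 min before the inducer was added, and aggregation was then followed. Aspirin served as the positive control. IC50 values are reported as means ± SE (n=3).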

[3] = Percentage inhibition against platelet activating factor (2 ng/mL) induced platelet aggregatory activity
[4] = Percentage inhibition against thrombin induced platelet aggregatory activity; parameters: concentration or dose not given beside the values
[5] = In vitro inhibition of Collagen (10 ug/mL) induced platelet aggregatory activity.
[6] = Inhibitory concentration required against Arachidonic acid (100 uM) induced platelet aggregatory activity; outline: as §1
[7] = Percentage inhibition against Platelet activating factor (2 ng/mL) induced platelet aggregatory activity

Row | SMILES | Inhibition [1] [%] | Inhibition [2] [%] | Inhibition [3] [%] | Inhibition [4] [%] | IC50 [5] [µM] | IC50 [6] [µM] | IC50 [7] [µM]
1 | COc1cc2c(cc1OC)C(C(=O)c1ccc(Br)cc1)=NCC2 | 6 | 20 | 10 | 4 |  |  | 
2 | COc1cc2ccnc(Cc3ccccc3Cl)c2cc1OC | 34 |  | 13 | 8 | 72.3 |  | 
3 | COc1cc2c(cc1OC)C(C(=O)c1ccccc1OC)=NCC2 | 21 | 18 | 26 | 8 |  |  | 
4 | COc1cc2ccnc(Cc3cccc(Cl)c3)c2cc1OC |  |  | 11 | 18 | 73.6 | 90.2 | 
5 | COc1cc2ccnc(Cc3ccc(Cl)cc3)c2cc1OC |  |  | 26 | 28 | 32.7 | 51.3 | 
6 | COc1cc2ccnc(C(=O)c3ccccc3Br)c2cc1OC | 49 |  | 25 | 6 | 77.3 |  | 
7 | COc1cc2c(cc1OC)C(C(=O)c1ccc(Cl)cc1)=NCC2 | 48 |  | 22 | 18 | 66.1 |  | 
8 | COc1cc2ccnc(Cc3cccc(Br)c3)c2cc1OC |  |  | 23 | 8 | 48.9 | 68.8 | 
9 | COc1cc2ccnc(C(=O)c3ccccc3OC)c2cc1OC | 50 | 39 | 35 | 1 |  |  | 
10 | COc1cc2ccnc(C(=O)c3ccc(Cl)cc3)c2cc1OC | 11 |  |  | 9 | 89.2 |  | 
11 | COc1cc2ccnc(Cc3ccccc3Br)c2cc1OC | 46 |  | 8 | 7 | 99.2 |  | 
12 | COc1cc2ccnc(C(=O)c3ccc(Br)cc3)c2cc1OC | 22 | 36 | 44 | 5 |  |  | 
13 | COc1cc2c(cc1OC)C(C(=O)c1cccc(Cl)c1)=NCC2 | 25 | 35 | 32 | 3 |  |  | 
14 | CC(=O)Oc1ccccc1C(=O)O [ASPIRIN] |  |  | 2 | 81 | 34.9 | 34.6 | 
15 | COc1cccc(C(=O)c2nccc3cc(OC)c(OC)cc23)c1 |  |  |  | 46 | 39.1 | 37.7 | 73
16 | COc1cc2ccnc(C(=O)c3cccc(Br)c3)c2cc1OC | 35 |  |  | 5 | 69 |  | 85
17 | COc1cc2c(cc1OC)C(C(=O)c1ccccc1Cl)=NCC2 | 27 |  | 20 | 9 | 88.1 |  | 
18 | COc1cccc(C(=O)C2=NCCc3cc(OC)c(OC)cc32)c1 | 48 | 31 | 15 | 14 |  |  | 
19 | COc1cc2ccnc(C(=O)c3ccccc3Cl)c2cc1OC |  |  |  | 30 | 52.1 | 77.1 | 82
20 | COc1ccc(C(=O)c2nccc3cc(OC)c(OC)cc23)cc1 | 20 |  |  | 4 | 97 |  | 64.7
21 | COc1cc2ccnc(Cc3ccc(Br)cc3)c2cc1OC |  |  | 8 | 11 | 55.6 | 94 | 
22 | COc1ccc(C(=O)C2=NCCc3cc(OC)c(OC)cc32)cc1 | 19 |  | 41 | 10 | 87 |  | 
23 | COc1cc2ccnc(C(=O)c3cccc(Cl)c3)c2cc1OC | 35 |  | 47 | 4 | 72.6 |  | 
24 | COc1cccc(Cc2nccc3cc(OC)c(OC)cc23)c1 | 39 | 46 | 12 | 5 |  |  | 
25 | COc1ccc(C(O)c2nccc3cc(OC)c(OC)cc23)cc1 (stereo unspecified) | 44 |  | 18 | 9 | 58.9 |  | 
26 | COc1ccc(Cc2nccc3cc(OC)c(OC)cc23)cc1 |  |  | 52 | 26 | 36.7 | 59.2 | 
27 | COc1cc2c(cc1OC)C(C(=O)c1cccc(Br)c1)=NCC2 | 23 |  |  | 4 | 74.5 |  | 75.8
28 | COc1ccccc1Cc1nccc2cc(OC)c(OC)cc12 |  |  | 20 | 8 | 51.2 | 66.2 | 
